For experiment [1], the system named is Rattus norvegicus. The experiment can be described thus: In vivo anti-ovulatory activity (AOA) against LHRH was determined at a dose of 100 ug in 6 rats. The experiment is classed as functional. An outline of the steps: (§1)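 Female 4-day cycling rats received a single subcutaneous injection of analog in corn oil between 12 and 12:30 p.m. Ova were counted on estrus. Activity is given as the number of ovulating rats over the total rats at each dose.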

The subject of experiment [2] is Rattus norvegicus. The experiment can be described thus: In vivo anti-ovulatory activity (AOA) against LHRH was determined at a dose of 1000 ug in 9 rats. The class given is functional. An outline of the steps: as §1
Experiment [3] deals with T1, Gonadotropin-releasing hormone receptor (Rattus norvegicus) (UniProt P30969).
T1 sequence (whole entry): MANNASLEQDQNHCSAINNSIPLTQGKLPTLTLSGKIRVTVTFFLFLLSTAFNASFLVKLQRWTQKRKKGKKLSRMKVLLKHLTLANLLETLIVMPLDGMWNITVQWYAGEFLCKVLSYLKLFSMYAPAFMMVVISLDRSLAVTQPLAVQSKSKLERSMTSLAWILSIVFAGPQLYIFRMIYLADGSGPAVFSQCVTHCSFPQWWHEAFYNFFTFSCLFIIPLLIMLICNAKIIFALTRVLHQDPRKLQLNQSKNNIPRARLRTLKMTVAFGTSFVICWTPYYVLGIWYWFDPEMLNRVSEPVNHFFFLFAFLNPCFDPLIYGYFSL
Description: In vitro antagonistic activity against LH release in rat pituitary cells for control. The experiment is classed as functional, cell-based. To be noted: Pituitary gland cell. A digest of the protocol: (§2)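 Anterior pituitaries from female Sprague-Dawley rats (240-260 g, 18 rats) were minced and dispersed in Gey's solution with trypsin, DNase I and LBBI. Cells were plated in DMEM with 0.45% glucose, 25 mM HEPES, serum, T and 100 nM dexamethasone at about 3.0 × 10^5 cells/mL and cultured 4 days at 37 °C in 8% CO2. Cells were then exposed to antagonist plus 1 ng LHRH in Gey's solution with 0.3% glucose for 2 h. LH in the medium was measured by RIA as ng/mL of RP-3.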

Experiment [4] deals with T1, Gonadotropin-releasing hormone receptor (Rattus norvegicus). Description: In vitro inhibition of LH release was determined in rat pituitary cells at a dose of 0.03 ug of analogue and 1 ng of LHRH. The experiment is classed as functional, cell-based. Conditions: Pituitary gland cell. A digest of the protocol:
as §2

The target is the same in experiment [5]. Description: In vitro inhibition of LH release was determined in rat pituitary cells at a dose of 0.1 ug of analogue and 1 ng of LHRH. The class given is functional, cell-based. Conditions: Pituitary gland cell. An outline of the steps:
as §2

Experiment [6] has the same target. The experiment can be described thus: In vitro inhibition of LH release was determined in rat pituitary cells at a dose of 0.3 ug of analogue and 1 ng of LHRH. The experiment is classed as functional, cell-based. To be noted: Pituitary gland cell. A digest of the protocol: as §2
Experiment [7] is filed under the species Rattus norvegicus. Description: In vitro inhibition of LH release in rat pituitary cells at a dose of 1 ng LHRH in absence of the compound. The experiment is classed as functional, Pituitary gland cell. Set-up: unit: ng/mL. A digest of the protocol:
as §2

The target in experiment [8] is T1, Gonadotropin-releasing hormone receptor (Rattus norvegicus). Description: In vitro inhibition of LH release in rat pituitary cells at a dose of 1 ug of analogue and 1 ng of LHRH. The class given is functional, cell-based. Conditions: Pituitary gland cell. A digest of the protocol:
as §2

In the case of `CCNC(=O)[C@@H]1CCCN1C(=O)[C@H](CCCN=C(N)N)NC(=O)[C@H](CC(C)C)NC(=O)[C@@H](Cc1ccc2ccccc2c1)NC(=O)[C@H](Cc1ccc(O)cc1)NC(=O)[C@H](CO)NC(=O)[C@@H](Cc1ccc2ccccc2c1)NC(C)=O`, the AOA amounted to 6 in the experiment on Rattus norvegicus [1] and 2 in the experiment with Rattus norvegicus [2]. In addition, the Activity was 3.2 in experiment [3]; 45 in experiment [4]; 5 in experiment [5]; 4 in experiment [6]; 153 in the experiment filed under Rattus norvegicus [7]; 3 in experiment [8].

Source of the values: ChEMBL document CHEMBL1128487, “Reduced-size antagonists of luteinizing hormone-releasing hormone active in vitro” (1995).
